High-throughput results as filed in PubChem.
Shown are actives, neighbours in structure and some others; about 4.3% of the full set was active somewhere.
CHO parental Ca = counter-screen: ATP calcium response change in parental CHO cells; AID 463079; parental CHO-K1, ATP-induced calcium, Fluo-8 fluorescence; hit rate 0.63% among 330,000; inhibition, % at 5.6 µM;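 active = inhibition above that plate's mean sample inhibition plus 3 SD, cut at about 26% in these data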;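 note: 0% = ATP-challenged DMSO wells and 100% = DMSO wells without ATP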
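Test system: untransfected parental CHO cell line. Compound: one dose, 5.6 µM nominal. Detection: intracellular calcium via Fluo-8 no-wash fluorescent dye. Measure: % inhibition. Benchmarks: ATP-challenged DMSO wells low, unchallenged DMSO wells high.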
OX1R antag-1 = OX1R (human) antagonism; O43613; OX1R-expressing cells, FRET antagonist read-out; inhibition, % at 6.6 µM; hit rate 1.8% among 330,000; AID 485270; in the data active = inhibition mostly above about 38%, no sharp cut-off; inactive = mostly below about 40%;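 note: 0% = agonist challenge alone and 100% = reference antagonist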
Target sequence (O43613 whole entry, looked up): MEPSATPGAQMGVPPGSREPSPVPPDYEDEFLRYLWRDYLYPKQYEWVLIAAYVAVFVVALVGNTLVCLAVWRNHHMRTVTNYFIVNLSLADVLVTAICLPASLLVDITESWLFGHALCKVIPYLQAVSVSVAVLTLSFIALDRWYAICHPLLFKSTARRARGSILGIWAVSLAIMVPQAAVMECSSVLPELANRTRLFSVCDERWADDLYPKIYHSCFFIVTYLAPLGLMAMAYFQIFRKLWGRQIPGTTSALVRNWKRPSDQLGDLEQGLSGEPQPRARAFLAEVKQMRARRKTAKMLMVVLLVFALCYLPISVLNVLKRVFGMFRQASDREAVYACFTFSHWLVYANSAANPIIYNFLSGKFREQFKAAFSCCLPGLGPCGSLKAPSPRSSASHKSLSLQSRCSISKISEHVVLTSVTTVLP
TAAR1 ag = human TAAR1 agonism. AID 624467. hit rate 0.99% among 360,000. CHO RD-HGA16 TAAR1, Fluo-8 calcium fluorescence; vehicle wells 0%, saturating PEA agonist 100%. activation, % at 3 µM;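 active = activation above the mean activation of all test compounds in the run plus 3 SD, cut at about 38% in these data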
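System: CHO-derived RD-HGA16 cells with stable Gα16 and human TAAR1. Times: 17-24 h plating, Fluo-8 75 min 37 °C, 30 min RT. Measured by: calcium-sensitive Fluo-8 signal, excitation 470-495, emission 515-575 nm. Read-out basis: % activation relative to PEA EC100 response. Control set: DMSO and PEA EC100. Repeats: no replicates (n 1).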
OX1R antag-2 = antagonists of human orexin 1 receptor. O43613. CHO/OX1R cells, Fluo-8 calcium fluorescence, orexin A. inhibition, % at 5 µM. hit rate 0.43% among 330,000. AID 434989;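 active = inhibition above its plate's threshold, mean inhibition of all tested compounds on the plate plus 3 SD, cut at about 37% in these data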;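 note: 0% = orexin A challenge wells and 100% = SB-334867-A antagonist wells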
GalR3 antag = human GalR3 antagonism; O60755; hit rate 0.44% among 360,000; inhibition, % at 3 µM; HEK293 GalR3-CNG cAMP membrane potential fluorescence; galR3 body fused to GalR1 C-terminus; AID 651719;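 active = inhibition above the screen-wide average plus 3 SD, cut at about 13% in these data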;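 note: forskolin and galanin both at EC90 stimulate the cells; cAMP rise reported by CNG channel membrane potential dye signal; 0% = forskolin plus galanin with DMSO and 100% = forskolin alone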
Target sequence (O60755 1-299 limits assumed): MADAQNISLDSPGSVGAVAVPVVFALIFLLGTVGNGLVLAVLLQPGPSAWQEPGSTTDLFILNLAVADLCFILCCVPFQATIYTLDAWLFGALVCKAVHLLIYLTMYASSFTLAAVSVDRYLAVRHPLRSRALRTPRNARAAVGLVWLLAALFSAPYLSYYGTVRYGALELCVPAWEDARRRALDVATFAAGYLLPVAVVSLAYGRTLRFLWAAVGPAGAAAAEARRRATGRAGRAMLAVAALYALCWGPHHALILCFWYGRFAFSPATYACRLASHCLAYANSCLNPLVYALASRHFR
TAAR1 antagonist = human TAAR1 antagonism; AID 624466; Q96RJ0; hit rate 1.5% among 360,000; CHO RD-HGA16 TAAR1, Fluo-8 calcium fluorescence, antagonist; inhibition, % at 3 µM;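 active = inhibition above a per-plate cutoff, the mean inhibition of test compounds on that plate plus 3 SD, cut at about 49% in these data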;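 note: 0% = DMSO plus EC80 beta-PEA response and 100% = DMSO alone without agonist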
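Test system – hTAAR1-expressing CHO RD-HGA16 cells, Gα16-coupled · Also added – β-PEA at EC80 concentration, post-compound challenge · Compound – 3 µM, single point · Incubation – dye loading 75 min at 37 °C, then 30 min room temperature · Measured by – Fluo-8 intracellular calcium dye fluorescence, real-time kinetic reads · Benchmarks – vehicle and agonist controls · Replicates – singlicate, one well per test compound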
TAAR1 ag confirm = confirmation of human TAAR1 agonists; hit rate 82% among 2,400; activation, % at 3 µM; CHO RD-HGA16 TAAR1, Fluo-8 calcium fluorescence; scaled: DMSO 0%, maximal phenethylamine 100%; AID 651783; shares compounds with TAAR1 ag;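 active = activation above a cutoff set at the run's mean compound activation plus 3 SD, cut at about 39% in these data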
Ga16 ag counter = nonselective agonist in parental cells, TAAR1 agonist counter-screen. CHO-Ga16 parental, Fluo-8 calcium fluorescence; normalized to maximal ATP response, DMSO zero. activation, % at 3 µM. shares compounds with TAAR1 ag. AID 651787. hit rate 50% among 2,400;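 active = activation above the run cutoff, the mean activation over all tested wells plus 3 SD, cut at about 12% in these data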;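 note: 0% = DMSO wells and 100% = maximal ATP response on the peak over basal ratio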
TAAR1 desens = human TAAR1 agonist that also desensitizes the receptor. shares compounds with TAAR1 ag. CHO RD-HGA16 hTAAR1, Fluo-8 calcium, beta-PEA response inhibition. inhibition, % at 3 µM. hit rate 46% among 2,400;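 active = inhibition above the run cutoff, the mean inhibition of all test compounds plus 3 SD, cut at about 49% in these data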;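 note: beta-PEA stimulus applied at its EC80; loss of beta-PEA calcium signal after compound pretreatment read as receptor desensitization; 0% = DMSO with beta-PEA at EC80 and 100% = DMSO alone without agonist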
Ga16 nonsel ant = counter-screen for TAAR1 agonists: nonselective Ga16 antagonists; CHO-Ga16 ATP-induced calcium, Fluo-8 fluorescence; AID 651952; shares compounds with TAAR1 ag; inhibition, % at 3 µM; hit rate 39% among 2,400;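 active = inhibition above the plate's mean compound inhibition plus 3 SD, computed per plate, cut at about 22% in these data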;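 note: 0% = EC80 ATP with DMSO and 100% = DMSO wells without ATP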
Active calls of the source: *; nt = no result shown; ! = not active in a repeat.

SMILES | CHO parental Ca | OX1R antag-1 | TAAR1 ag | OX1R antag-2 | GalR3 antag | TAAR1 antagonist | TAAR1 ag confirm | Ga16 ag counter | TAAR1 desens | Ga16 nonsel ant
Cc1nnc(NC(=O)c2sc3nc(-c4cccs4)cc(C(F)(F)F)c3c2N)s1 | 42* | 19 | 78* | 85* | -2 | 89* | 62* | 77* | 80* | 80*
COc1cc2c(cc1OC)[C@@H](NC(=O)c1ccncc1)[C@H](C)[C@H]2c1ccccc1 | nt | nt | 0 | nt | -6 | -11 | nt | nt | nt | nt
Oc1ccc(C2CNCCc3c2cc(O)c(O)c3Cl)cc1 (configuration not stated) | 0 | 13 | 62*! | -5 | -3 | 13 | 81* | 0 | 76* | 10
Cc1onc(-c2ccccc2)c1C(=O)NNC(=S)NC(=O)c1ccc2c(c1)OCO2 | 15 | 2 | 89* | -2 | -1 | 46 | 95* | 81* | 52* | 38*
CCCCCNC(=O)C1CC=CCC1C(=O)O (configuration not stated) | -7 | 9 | 49* | -6 | -1 | -5 | 33 | 3 | 9 | 6
CC/C(=C(\c1ccccc1)c1ccc(OCCN(C)C)cc1)c1ccccc1 | -4 | 11 | 39*! | -29 | 0 | -7 | 46* | 42* | 27 | 38*
CCc1nc(NCC(C)C)c(C#N)c2c1COC(C)(C)C2 | -10 | 13 | 1 | -6 | 1 | 4 | nt | nt | nt | nt
Cc1c(Cl)cccc1NC(=S)N1CCN(Cc2ccc3c(c2)OCO3)CC1 | -6 | 4 | 2 | -10 | -6 | 10 | nt | nt | nt | nt
C[C@H](O)[C@@H]1C(=O)N2CCc3c([nH]c4cccc(-c5ccccc5)c34)[C@@H]2C[C@@H]1N(C)C(=O)C1CCCCC1 | nt | nt | 1 | nt | -6 | -15 | nt | nt | nt | nt
CC(c1ccccc1C(O)(c1ccccc1)c1ccccc1)N(C)C (configuration not stated) | 30* | 5 | 114* | 32 | -9 | 74* | 113* | 70* | 98* | 63*
Clc1ccc2nc(N3CCNCC3)nc(-c3ccccc3)c2c1 | -3 | 16 | 57* | -17 | -3 | -5 | 58* | 29* | 34 | 14
CCN(CCn1cccn1)C(=O)CC1C(=O)NCCN1CCc1ccccc1 (configuration not stated) | -11 | 18 | 78* | -12 | -2 | 30 | 93* | 2 | 82* | 2
CCOC(=O)C(NCCc1ccccc1)(NC(C)=O)C(F)(F)F (configuration not stated) | -1 | 16 | nt | -1 | 1 | nt | nt | 1 | nt | 3
CCN(c1ccc(NC(=O)COC(=O)c2ccc([N+](=O)[O-])o2)cc1)C(C)C | -1 | 10 | 18 | -22 | -7 | 8 | nt | nt | nt | nt
c1cn2c(-c3ccc(N4CCOCC4)cc3)cncc2n1 | nt | nt | 2 | nt | -6 | -15 | nt | nt | nt | nt
CCOCCCNC(=O)C1CCCN(S(=O)(=O)c2cccc3nsnc23)C1 (configuration not stated) | -12 | 38 | -1 | -26 | -5 | -5 | nt | nt | nt | nt
CCS(=O)(=O)c1ccc2oc(SCC(=O)c3c(N)n(C4CC4)c(=O)[nH]c3=O)nc2c1 | -5 | 10 | 1 | -3 | -3 | -30 | nt | nt | nt | nt
COc1ccc2cc(CN(CCc3ccccc3)Cc3nnnn3Cc3ccco3)c(=O)[nH]c2c1 | -18 | 15 | 80* | 5 | -3 | 49* | 46* | 8 | 49* | 27*
Cc1ccccc1C(=O)c1cccn1CC(=O)NCc1ccccc1Cl | 0 | 28 | 50* | -8 | 0 | 34 | 5 | 6 | 10 | 16
O=C(Nc1ccncc1)Nc1ccc(F)cc1F | -6 | 10 | 47* | -1 | -6 | -13 | 71* | 1 | 16 | -3
CN(C)CCNc1ncnc2c1ncn2[C@H]1CN(Cc2ccc(Cl)cc2)C[C@@H](CO)O1 | nt | nt | 1 | nt | -6 | 3 | nt | nt | nt | nt
CSc1ccc(NC(=O)N2CCC(C(=O)c3ccc(F)cc3)CC2)cc1 | -12 | 25 | 0 | -22 | -8 | 8 | nt | nt | nt | nt
Cc1ccccc1Nc1ccc2nonc2c1[N+](=O)[O-] | nt | nt | 0 | nt | -10 | -16 | nt | nt | nt | nt
O=C(NCCc1ccccc1)Nc1ccc(Cl)cc1 | -9 | 19 | 47* | -20 | -1 | 37 | 46* | 21* | 42 | 28*
C#CC1c2ccccc2CCN1CC=C (configuration not stated) | nt | nt | 0 | nt | -8 | -13 | nt | nt | nt | nt
O=[N+]([O-])c1cc(/C=N/n2c(-c3ccncc3)n[nH]c2=S)ccc1Cl | -11 | 39 | 52* | -13 | -3 | -12 | 98* | 19* | 29 | -7
Fc1ccccc1N1CCN(C(c2cccs2)c2nnnn2CCc2ccccc2)CC1 (configuration not stated) | 8 | 12 | 77* | -25 | 2 | 27 | 83* | 0 | 56* | 6
CC(C)(C)c1cc(C(=O)NNC(=O)Nc2ccccc2)n(Cc2ccccc2)n1 | 17 | 10 | -2 | -20 | -2 | 1 | nt | nt | nt | nt
Fc1ccc(Nc2nc(N3CCOCC3)c3ccccc3n2)cc1 | -3 | 22 | 65* | -26 | -2 | 63* | 65* | 7 | 42 | 16
COc1ccc(-c2nn(-c3ccccc3)cc2C(=O)NC(=S)NNC(=O)c2ccncc2)cc1 | -1 | 24 | 101* | 9 | -7 | 56* | 82* | 74* | 76* | 70*
